Experimental data taken from ChEMBL document CHEMBL5058577, “EUbOPEN Chemogenomics Library 2 (Multiplex)” (2022).

System: Fibroblast
Assay: Multiplex assay against human fibroblast
Format: toxicity, cell-based
Outline: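 Hoechst33342, BioTracker Green Microtubule Cytoskeleton Dye, MitoTracker Red and Annexin V Alexa Fluor 680 were added to live cells at seeding, and imaging on a CQ1 microscope at 37°C and 5% CO2 followed compound addition. Gating by CellPathfinder machine learning separated cells into Hoechst high-intensity objects or normal cells, then normal cells into healthy, pyknosed or fragmented nuclei, then pyknosed cells into mitotic or apoptotic. Per cents of healthy-nucleus cells are reported for the tubulin, mitochondrial-mass and membrane-permeability phenotypes.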

[1] = 12 h, 1 µM, compound concentration 1 uM, replicate 1
[2] = 12 h, 1 µM, compound concentration 1 uM, replicate 2
[3] = 12 h, 10 µM, compound concentration 10 uM, replicate 1
[4] = 12 h, 10 µM, compound concentration 10 uM, replicate 2
[5] = 24 h, 1 µM, compound concentration 1 uM, replicate 1
[6] = 24 h, 1 µM, compound concentration 1 uM, replicate 2
[7] = 24 h, 10 µM, compound concentration 10 uM, replicate 1
[8] = 24 h, 10 µM, compound concentration 10 uM, replicate 2
[9] = 48 h, 1 µM, compound concentration 1 uM, replicate 1
[10] = 48 h, 1 µM, compound concentration 1 uM, replicate 2
[11] = 48 h, 10 µM, compound concentration 10 uM, replicate 1
[12] = 48 h, 10 µM, compound concentration 10 uM, replicate 2

With `C=CCN1C[C@H](C(=O)N(CCCN(C)C)C(=O)NCC)C[C@@H]2c3cccc4[nH]cc(c34)C[C@H]21` [CABERGOLINE] the “Population Apoptotic (%)” value [1] was 69%, the “Population Fragmented Nuclei (%)” value [1] was 13% and the “Population Healthy Nuclei (%)” value [1] was 78%. The “Population Hoechst High Intensity Objects (%)” value [1] was 6%, the “Population Membrane Permeable-Phenotype (%)” value [1] was 0% and the “Population Mitochondria Different-Phenotype (%)” value [1] was 2%. For the same compound, the “Population Mitotic Cells (%)” value [1] was 30%, the “Population Normal (%)” value [1] was 93% and the “Population Pyknosed Nuclei (%)” value [1] was 7%. The “Population Tubulin-Different-Phenotype (%)” value [1] was 26%, the “Total Cell Count” value [1] was 186 and the “Population Apoptotic (%)” value [2] was 35%. The “Population Fragmented Nuclei (%)” value [2] was 20%, the “Population Healthy Nuclei (%)” value [2] was 46% and the “Population Membrane Permeable-Phenotype (%)” value [2] was 4%. The “Population Mitochondria Different-Phenotype (%)” value [2] was 1%, the “Population Mitotic Cells (%)” value [2] was 64% and the “Population Pyknosed Nuclei (%)” value [2] was 33%. The “Population Tubulin-Different-Phenotype (%)” value [2] was 25%, the “Total Cell Count” value [2] was 144 and the “Population Apoptotic (%)” value [3] was 50%. For the same compound, the “Population Fragmented Nuclei (%)” value [3] was 25%, the “Population Healthy Nuclei (%)” value [3] was 64% and the “Population Hoechst High Intensity Objects (%)” value [3] was 3%. For the same compound, the “Population Membrane Permeable-Phenotype (%)” value [3] was 0%, the “Population Mitochondria Different-Phenotype (%)” value [3] was 11% and the “Population Mitotic Cells (%)” value [3] was 50%. For the same compound, the “Population Normal (%)” value [3] was 96%, the “Population Pyknosed Nuclei (%)” value [3] was 10% and the “Population Tubulin-Different-Phenotype (%)” value [3] was 46%. For the same compound, the “Total Cell Count” value [3] was 248, the “Population Apoptotic (%)” value [4] was 35% and the “Population Fragmented Nuclei (%)” value [4] was 44%. The “Population Healthy Nuclei (%)” value [4] was 39%, the “Population Hoechst High Intensity Objects (%)” value [4] was 5% and the “Population Membrane Permeable-Phenotype (%)” value [4] was 6%. For the same compound, the “Population Mitochondria Different-Phenotype (%)” value [4] was 10%, the “Population Mitotic Cells (%)” value [4] was 64% and the “Population Normal (%)” value [4] was 94%. For the same compound, the “Population Pyknosed Nuclei (%)” value [4] was 16%, the “Population Tubulin-Different-Phenotype (%)” value [4] was 53% and the “Total Cell Count” value [4] was 178. For the same compound, the “Population Apoptotic (%)” value [5] was 68%, the “Population Fragmented Nuclei (%)” value [5] was 15% and the “Population Healthy Nuclei (%)” value [5] was 74%. For the same compound, the “Population Hoechst High Intensity Objects (%)” value [5] was 4%, the “Population Membrane Permeable-Phenotype (%)” value [5] was 1% and the “Population Mitochondria Different-Phenotype (%)” value [5] was 3%. The “Population Mitotic Cells (%)” value [5] was 31%, the “Population Normal (%)” value [5] was 95% and the “Population Pyknosed Nuclei (%)” value [5] was 10%. The “Population Tubulin-Different-Phenotype (%)” value [5] was 33%, the “Total Cell Count” value [5] was 198 and the “Population Apoptotic (%)” value [6] was 44%. For the same compound, the “Population Fragmented Nuclei (%)” value [6] was 24%, the “Population Healthy Nuclei (%)” value [6] was 46% and the “Population Hoechst High Intensity Objects (%)” value [6] was 6%. The “Population Membrane Permeable-Phenotype (%)” value [6] was 3%, the “Population Mitotic Cells (%)” value [6] was 55% and the “Population Normal (%)” value [6] was 93%. For the same compound, the “Population Pyknosed Nuclei (%)” value [6] was 29%, the “Population Tubulin-Different-Phenotype (%)” value [6] was 39% and the “Total Cell Count” value [6] was 132. The “Population Apoptotic (%)” value [7] was 73%, the “Population Fragmented Nuclei (%)” value [7] was 28% and the “Population Healthy Nuclei (%)” value [7] was 65%. For the same compound, the “Population Hoechst High Intensity Objects (%)” value [7] was 1%, the “Population Membrane Permeable-Phenotype (%)” value [7] was 0% and the “Population Mitochondria Different-Phenotype (%)” value [7] was 7%. For the same compound, the “Population Mitotic Cells (%)” value [7] was 26%, the “Population Normal (%)” value [7] was 98% and the “Population Pyknosed Nuclei (%)” value [7] was 5%. For the same compound, the “Population Tubulin-Different-Phenotype (%)” value [7] was 44%, the “Total Cell Count” value [7] was 274 and the “Population Apoptotic (%)” value [8] was 43%. For the same compound, the “Population Fragmented Nuclei (%)” value [8] was 43%, the “Population Healthy Nuclei (%)” value [8] was 46% and the “Population Hoechst High Intensity Objects (%)” value [8] was 10%. For the same compound, the “Population Membrane Permeable-Phenotype (%)” value [8] was 2%, the “Population Mitochondria Different-Phenotype (%)” value [8] was 5% and the “Population Mitotic Cells (%)” value [8] was 56%. For the same compound, the “Population Normal (%)” value [8] was 89%, the “Population Pyknosed Nuclei (%)” value [8] was 9% and the “Population Tubulin-Different-Phenotype (%)” value [8] was 53%. The “Total Cell Count” value [8] was 181, the “Population Apoptotic (%)” value [9] was 56% and the “Population Fragmented Nuclei (%)” value [9] was 15%. The “Population Healthy Nuclei (%)” value [9] was 75%, the “Population Hoechst High Intensity Objects (%)” value [9] was 5% and the “Population Membrane Permeable-Phenotype (%)” value [9] was 0%. The “Population Mitochondria Different-Phenotype (%)” value [9] was 6%, the “Population Mitotic Cells (%)” value [9] was 43% and the “Population Normal (%)” value [9] was 94%. For the same compound, the “Population Pyknosed Nuclei (%)” value [9] was 8%, the “Population Tubulin-Different-Phenotype (%)” value [9] was 34% and the “Total Cell Count” value [9] was 189. The “Population Apoptotic (%)” value [10] was 58%, the “Population Fragmented Nuclei (%)” value [10] was 24% and the “Population Healthy Nuclei (%)” value [10] was 54%. For the same compound, the “Population Hoechst High Intensity Objects (%)” value [10] was 7%, the “Population Membrane Permeable-Phenotype (%)” value [10] was 6% and the “Population Mitochondria Different-Phenotype (%)” value [10] was 1%. The “Population Mitotic Cells (%)” value [10] was 41%, the “Population Normal (%)” value [10] was 92% and the “Population Pyknosed Nuclei (%)” value [10] was 21%. For the same compound, the “Population Tubulin-Different-Phenotype (%)” value [10] was 33%, the “Total Cell Count” value [10] was 156 and the “Population Apoptotic (%)” value [11] was 72%. The “Population Fragmented Nuclei (%)” value [11] was 24%, the “Population Healthy Nuclei (%)” value [11] was 68% and the “Population Hoechst High Intensity Objects (%)” value [11] was 4%. For the same compound, the “Population Membrane Permeable-Phenotype (%)” value [11] was 1%, the “Population Mitochondria Different-Phenotype (%)” value [11] was 4% and the “Population Mitotic Cells (%)” value [11] was 27%. For the same compound, the “Population Normal (%)” value [11] was 95%, the “Population Pyknosed Nuclei (%)” value [11] was 6% and the “Population Tubulin-Different-Phenotype (%)” value [11] was 46%. For the same compound, the “Total Cell Count” value [11] was 282, the “Population Apoptotic (%)” value [12] was 46% and the “Population Fragmented Nuclei (%)” value [12] was 52%. The “Population Healthy Nuclei (%)” value [12] was 37%, the “Population Hoechst High Intensity Objects (%)” value [12] was 5% and the “Population Membrane Permeable-Phenotype (%)” value [12] was 6%. For the same compound, the “Population Mitochondria Different-Phenotype (%)” value [12] was 11%, the “Population Mitotic Cells (%)” value [12] was 53% and the “Population Normal (%)” value [12] was 94%. For the same compound, the “Population Pyknosed Nuclei (%)” value [12] was 9%, the “Population Tubulin-Different-Phenotype (%)” value [12] was 44% and the “Total Cell Count” value [12] was 170.
